Data taken from ChEMBL document CHEMBL1140312, “Synthesis and biological evaluation of geminal disulfones as HIV-1 integrase inhibitors” (J Med Chem, 2005).

Tests used:
[1] = target: T1, Human immunodeficiency virus type 1 integrase (Human immunodeficiency virus 1, UniProt Q7ZJM1); experiment: Inhibitory concentration against integration of HIV-1 Integrase
HeLa [2] = experiment: Antiviral activity against human immuno deficiency virus type 1 in HeLa H1-JC.37 cells; type: functional, cell-based
Outline: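 HIV-1 focal infectivity assay in HeLa H1-JC.37 indicator cells (HeLa CD4 expressing human CCR5, naturally CXCR4). Foci immunostained with monoclonal antibody 22-6 at 1/800 and counted under a dissecting microscope at 30× to 100×. Plotted as percentage of no-drug control foci against inhibitor concentration; EC50 from best-fit line of linear portion; at least three separate experiments.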

[3] = target: T1, Human immunodeficiency virus type 1 integrase; experiment: Inhibitory concentration against 3'processing of HIV-1 Integrase
HeLa [4] = experiment: Cytotoxicity for HeLa H1-JC.37 cells using MTS assay; type: functional, cell-based; settings: Homo sapiens
Outline: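 HeLa H1-JC.37 cell proliferation measured by MTS assay under manufacturer's recommended conditions. Data plotted as percentage of no-drug control against inhibitor concentration; IC50 for 50% inhibition of proliferation taken from best-fit line of linear portion of plot; at least two separate experiments.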

HeLa [5] = experiment: Ratio of cytotoxicity for HeLa H1-JC.37 cells (IC50) to antiviral activity against HIV-1 (EC50); type: functional, Homo sapiens
Outline: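 Ratio of cytotoxic IC50 to antiviral EC50 in HeLa H1-JC.37 cells (HeLa CD4 expressing CCR5). EC50 came from an HIV-1 focal infectivity assay: mAb 22-6 (1/800) immunostaining, foci counted at 30× to 100×, best-fit linear portion of % no-drug control foci versus concentration, at least three experiments. IC50 came from an MTS proliferation assay, same fitting, at least two experiments.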

T1 sequence (Q7ZJM1 whole entry): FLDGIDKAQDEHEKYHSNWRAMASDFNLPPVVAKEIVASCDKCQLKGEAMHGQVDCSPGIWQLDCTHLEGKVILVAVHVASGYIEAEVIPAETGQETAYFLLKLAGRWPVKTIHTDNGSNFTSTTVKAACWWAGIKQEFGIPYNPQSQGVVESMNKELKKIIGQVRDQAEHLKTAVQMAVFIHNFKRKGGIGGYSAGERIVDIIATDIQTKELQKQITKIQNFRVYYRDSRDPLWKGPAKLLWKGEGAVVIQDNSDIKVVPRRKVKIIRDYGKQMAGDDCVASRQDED

IC50 [1] | EC50 (HeLa [2]) | IC50 [3] | SMILES | IC50 (HeLa [4]) | Selectivity index (HeLa [5])
50 µM | 1.3 µM | 50 µM | COc1cc(/C=C/S(=O)(=O)CS(=O)(=O)/C=C/c2cc(O)c(O)c(OC)c2)cc(O)c1O | 29 µM | 22
5 µM | 2.4 µM | 4 µM | O=S(=O)(/C=C/c1ccc(O)c(O)c1)CS(=O)(=O)/C=C/c1ccc(O)c(O)c1 | 187 µM | 78
80 µM | 4.5 µM | 80 µM | COc1cc(/C=C/S(=O)(=O)CS(=O)(=O)/C=C/c2ccccc2)cc(O)c1O | 19 µM | 4.3
> 1000 µM |  | > 1000 µM | COc1cc(/C=C/S(=O)(=O)CS(=O)(=O)/C=C/c2ccc(C(C)=O)c(OC)c2)ccc1C(C)=O |  | 
 | 0.78 µM | > 1000 µM | O=C(O)C(=O)CC(=O)c1cc(OCc2ccccc2)cc(OCc2ccccc2)c1 |  | 
700 µM |  | 700 µM | O=S(=O)(/C=C/c1ccc(OCc2ccccc2)c(OCc2ccccc2)c1)CS(=O)(=O)/C=C/c1ccc(OCc2ccccc2)c(OCc2ccccc2)c1 |  | 

SMILES | IC50 [1] | EC50 (HeLa [2]) | IC50 [3] | IC50 (HeLa [4]) | Selectivity index (HeLa [5])
O=S(=O)(/C=C/c1cc(O)c(O)c(O)c1)CS(=O)(=O)/C=C/c1cc(O)c(O)c(O)c1 | 0.9 µM | 0.3 µM | 1.8 µM | 169 µM | 563
